# Assay outcomes: PubChem BioAssay, several laboratories
# Only some compounds are listed: those with a hit (about 1.7% of all), similar ones and a draw of the others.
# STEP block: inhibitors of human striatal-enriched phosphatase STEP; P54829; recombinant STEP, OMFP fluorogenic substrate, fluorescence; inhibition, % at 20 µM; actives 0.25% (n = 360,000);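 active means inhibition at 20 µM, scaled per plate between control wells, above about 37%, limit read from the data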
#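 System: STEP (striatal-enriched tyrosine phosphatase) enzyme, cell-free; medium: Bis-Tris pH 6.0 buffer with DTT, detergent; dosing: 20 µM, 1% DMSO; times: reaction 20 min, ambient temperature; detection: fluorescence, 480/540 nm; read-out basis: normalized % inhibition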
# DNMT1 inh: inhibitors of human DNMT1; P26358; DNMT1 molecular beacon, Hinp1I cleavage, fluorescence; inhibition (reported as % activation of signal), % at 10 µM; actives 0.83% (n = 360,000); in the data active means inhibition above about 50%
# Scp1 inh: inhibitors of human Scp-1 phosphatase. actives 0.88% (n = 340,000). Recombinant Scp1, phosphopeptide, malachite green phosphate absorbance. Q9GZU7. inhibition, % at 20 µM. AID 493091;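 active means inhibition above about 50% at 20 µM, limit read from the data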
# Target sequence (Q9GZU7 76-261 limits assumed): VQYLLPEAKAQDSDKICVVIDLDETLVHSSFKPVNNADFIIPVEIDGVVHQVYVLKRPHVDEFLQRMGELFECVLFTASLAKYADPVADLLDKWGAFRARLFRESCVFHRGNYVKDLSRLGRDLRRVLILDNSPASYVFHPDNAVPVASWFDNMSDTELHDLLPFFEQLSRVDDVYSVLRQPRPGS
#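 Material: truncated SCP-1 phosphatase (76-261aa) / Buffer or medium: 50 mM Tris acetate pH 5.5, 0.005% Tween-20, 10 mM MgCl2 / Compound dosing: one concentration, 20 µM, with 1.0% DMSO / Incubation: 45 min room-temperature reaction, 5 min colour, 30 min stabiliser / Detection: colorimetric free-phosphate detection, absorbance 630 nm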
# SUMO1-SIM PPI: alters human SUMO1 binding to SIM partners; P63165; SUMO1 binding to a labelled peptide, TR-FRET, 1 h; inhibition, % at 20 µM; actives 0.33% (n = 360,000); in the data active means inhibition above about 37%
# Target sequence (P63165 whole entry, looked up): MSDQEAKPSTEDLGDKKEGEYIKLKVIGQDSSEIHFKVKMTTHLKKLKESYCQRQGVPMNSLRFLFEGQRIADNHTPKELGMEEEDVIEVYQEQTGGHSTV
# Casp6 inh: blocks human caspase-6 cleavage activity; inhibition, % at 12.5 µM; purified caspase-6, Z-VEID-R110 cleavage fluorescence; actives 0.53% (n = 350,000); P55212; AID 686996;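 active means mean inhibition across replicates at least about 35%, with every replicate also reaching that limit, limit read from the data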
# LMPTP block: blocks human LMPTP phosphatase | recombinant LMPTP-A, OMFP fluorogenic substrate, fluorescence intensity | inhibition, % at 20 µM | actives 0.22% (n = 360,000) | AID 651560;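 active means compounds that cut the enzyme signal by at least half of the control window in the single-dose screen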
# Target sequence (P24666 whole entry, looked up): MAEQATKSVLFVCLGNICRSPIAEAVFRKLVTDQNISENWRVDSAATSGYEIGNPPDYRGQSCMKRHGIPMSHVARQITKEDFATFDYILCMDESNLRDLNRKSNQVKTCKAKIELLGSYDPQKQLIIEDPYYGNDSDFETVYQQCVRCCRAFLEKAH
#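 Test system: LMPTP-A phosphatase enzyme; input: 0.625 nM LMPTP-A final; reagent: OMFP substrate, 400 µM final; compound dosing: 20 µM single dose, 3% DMSO; incubation: 50 min dark incubation at room temperature; measured by: endpoint fluorescence intensity from OMFP dephosphorylation; measure: % inhibition relative to no-enzyme and uninhibited control wells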
# Numbers stand for hits; . = inactive; / = no result given.
SMILES,STEP block,DNMT1 inh,Scp1 inh,SUMO1-SIM PPI,Casp6 inh,LMPTP block
O=C(NCc1ccccc1Cl)c1ccc2nc[nH]c2c1,.,.,.,.,39,.
O=C(O)c1ccc(NC2=C/C(=N/S(=O)(=O)c3ccccc3)c3ccccc3C2=O)cc1,.,70.0,.,62.2,99.0,.
COc1ccccc1CNc1nc(NCc2ccccc2OC)c2sccc2n1,.,.,/,.,.,.
CCc1c(-c2cccc(Br)c2)ncn1CCc1ccccc1OC,/,/,/,/,.,/
O=C(/C=C/c1ccncc1)c1ccc(NC(=O)c2ccccc2F)cc1,.,.,.,.,/,57
CCC(C)Oc1cccc(OCCCCN2C(=O)NC(C)(C)C2=O)c1 (stereo unspecified),.,.,.,.,/,.
Cc1ccccc1CN1C(=O)C(C)Sc2ccc(-c3ccco3)cc21 (stereo unspecified),.,58.0,/,.,.,.
O=C(CNc1ccc(Cl)c(C(F)(F)F)c1)N1CCN(S(=O)(=O)c2ccccc2)CC1,.,.,68.6,.,.,.
O=C(CSc1nc2ccccc2c(=O)[nH]1)Nc1ccc(N2CCOCC2)cc1,.,.,.,.,58.0,.
O=Cc1ccc(-c2cccc([N+](=O)[O-])c2)o1,.,.,.,.,.,.
O=C(O)CCC(=O)NNC(=O)c1cccc(Br)c1,.,.,.,.,/,.
O=C(COc1ccccc1Cl)NCc1ccco1,.,.,.,.,/,.
CCCC1=NN2C(=N)/C(=C\c3cc(C)n(Cc4ccccc4)c3C)C(=O)N=C2S1,.,.,.,.,.,.
Cc1cc(=O)oc2cc(OCC(=O)N/N=C/c3cc([N+](=O)[O-])ccc3O)ccc12,94,.,.,.,/,71
CCN=c1scc(C)n1/N=C/c1ccsc1,.,.,.,.,/,.
CC(=O)N(C)c1ccc(NC(=O)Cc2cccs2)cc1,.,.,.,.,38,.
Cc1ccc2[nH]c3c(c2c1)CCCC3NCCO (stereo unspecified),.,.,.,.,44.2,.
CN1CC(=O)N2Cc3[nH]c4ccccc4c3C[C@H]2C1=O,.,.,.,.,45,.
COc1cc(C(=O)C(=O)c2ccc(OC)c(OC)c2)ccc1O,.,.,.,38,.,.
COc1ccc(N2CCN(C(=O)COC(=O)c3cccc(OC)c3O)CC2)cc1,.,.,.,.,.,.
CCNC(=O)C[C@H]1CC[C@H]2[C@@H](COC[C@@H](O)CN2C(=O)CC)O1,/,/,/,/,.,/
Cc1cc(=O)oc2cc(OCC(=O)NCCCN3CCOCC3)ccc12,.,.,.,40,/,.
S=c1[nH]nc(-c2cc(-c3ccccc3)n[nH]2)n1/N=C/c1cccc(Cl)c1,.,.,.,88.4,.,.
CCC(C)C(=O)OCC1(c2ccc(C)cc2OC(=O)C(C)C)CO1 (stereo unspecified),.,.,53,.,.,.
Cc1nn(-c2ccccc2)c2c1P(=O)(O)/C(=C1\N(C)c3ccccc3C1(C)C)C=N2,.,.,.,.,40,.
SMILES,STEP block,DNMT1 inh,Scp1 inh,SUMO1-SIM PPI,Casp6 inh,LMPTP block
O=C(O)CCNc1ccc(NCCC(=O)O)c2c1C(=O)c1ccccc1C2=O,96,97,86,60,70,72
CN(C)C(CNC(=O)c1ccc2ccccc2n1)c1ccccc1 (stereo unspecified),.,.,.,.,.,.
CCNc1nc(NCC)n2c(SCC(=O)Nc3ccccc3)nnc2n1,.,.,.,.,.,.
COc1ccc2[nH]cc(CCCN3C(=O)c4ccccc4C3=O)c2c1,.,.,.,.,/,.
CC(C)=C1CCC(C)CC1=NNC(N)=S (stereo unspecified),.,.,56.0,.,.,.
CCOc1ccc(C2C(C(=O)c3ccco3)=C(O)C(=O)N2CCCn2ccnc2)cc1OC (stereo unspecified),.,.,.,46.6,.,.
CCOC(=O)C12CNC(=O)C(C(=O)OCC)(CNC1=O)C2,.,.,.,39.6,/,.
